Assay results: ChEMBL document CHEMBL1177860, “Design, synthesis, and pharmacological evaluation of the aqueous prodrugs of desmethyl anethole trithione with hepatoprotective activity” (Eur J Med Chem, 2010)

Assays:
[1] = Aqueous solubility in water after 24 hrs by HPLC analysis; format: physicochemical
How it was run: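 Water (10 mL) added to the solid; sonicated 5 min, then stirred 24 h in a 25 °C water bath. Centrifuged at 10 000 rpm for 10 min, supernatant membrane-filtered and quantified by HPLC.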

[2] = Chemical stability in phosphate buffer solution at pH 1.10 to 12.02 at 37 degC up to 24 hrs by HPLC analysis; format: physicochemical; details: pH 1.1, 24 h
How it was run: (§1)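 Phosphate buffers at pH 1.10, 4.02, 6.84, 9.14 and 12.02, held at 37 °C and at 60 °C. Remaining compound quantified by HPLC at 0, 1, 2, 4, 8, 16 and 24 h.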

[3] = Chemical stability in phosphate buffer solution at pH 1.10 to 6.84 at 60 degC up to 24 hrs by HPLC analysis; format: physicochemical; details: pH 1.1, 24 h; how it was run: as §1
Plasma = assay: Stability in mouse plasma up to 12 hrs by HPLC analysis; format: ADME, cell-free
How it was run: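 Aqueous compound solution (1.0 mL, 50 stock) added to 5 mL mouse plasma, kept at 37 ± 1 °C. 200 aliquots taken at 0, 1, 2, 4, 8 and 12 h, mixed with 400 acetonitrile for 5 min, centrifuged at 10 000 rpm for 5 min, and supernatant analysed by HPLC.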

Mus musculus [4] = assay: Hepatoprotective activity in Kunming mouse assessed as reduction of CCL4-induced increase of serum ALT level at 1 mg/kg, ip administered 0.5 hrs before CCL4 challenge measured after 16 hrs; format: functional; details: route intraperitoneal
How it was run: (§2)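 Adult male Kunming mice (20–22 g), fasted the day before, in groups of ten. Compound given ip at 1, 2 or 4 mg/kg, followed 0.5 h later by ip CCl₄ (5 mL/kg as 0.2% peanut oil solution). Controls: saline alone, and CCl₄ alone. Orbital blood taken at 16 h; serum assayed for ALT and AST. Mean ± S.D., compared with the CCl₄ group.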

Mus musculus [5] = assay: Hepatoprotective activity in Kunming mouse assessed as reduction of CCL4-induced increase of serum AST level at 1 mg/kg, ip administered 0.5 hrs before CCL4 challenge measured after 16 hrs; format: functional; details: route intraperitoneal; how it was run: as §2
Mus musculus [6] = assay: Hepatoprotective activity in Kunming mouse assessed as reduction of CCL4-induced increase of serum ALT level at 2 mg/kg, ip administered 0.5 hrs before CCL4 challenge measured after 16 hrs; format: functional; details: route intraperitoneal; how it was run: as §2
Mus musculus [7] = assay: Hepatoprotective activity in Kunming mouse assessed as reduction of CCL4-induced increase of serum AST level at 2 mg/kg, ip administered 0.5 hrs before CCL4 challenge measured after 16 hrs; format: functional; details: route intraperitoneal; how it was run: as §2
Mus musculus [8] = assay: Hepatoprotective activity in Kunming mouse assessed as reduction of CCL4-induced increase of serum ALT level at 4 mg/kg, ip administered 0.5 hrs before CCL4 challenge measured after 16 hrs; format: functional; details: route intraperitoneal; how it was run: as §2
Mus musculus [9] = assay: Hepatoprotective activity in Kunming mouse assessed as reduction of CCL4-induced increase of serum AST level at 4 mg/kg, ip administered 0.5 hrs before CCL4 challenge measured after 16 hrs; format: functional; details: route intraperitoneal; how it was run: as §2
Mus musculus [10] = assay: In vivo metabolic stability in Kunming mouse assessed as 5-(4-hydroxyphenyl)-3H-1,2-dithiole-3-thione level in plasma at 10 mg/kg, ip measured up to 8 hrs by HPLC analysis; format: ADME, organism-based; set-up: dose 10 mg/kg, route intraperitoneal
How it was run: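 Male Kunming mice, ten groups of four, given 10.00 mg/kg ip. Orbital blood (0.5 mL) taken into heparinized tubes at 0.02–8 h. Plasma precipitated with 2 volumes acetonitrile, sonicated, centrifuged, and analysed by HPLC at 354 nm. Plasma calibration curve spans 0.05–31.11 with six points; QC at three levels.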

| Compound | solubility at 24 h [1] [µg/mL] | Stability [2] | Stability [3] | Stability (Plasma) | Stability (Mus musculus [10]) | Activity (Mus musculus [4]) [IU/L] | Activity (Mus musculus [5]) [IU/L] | Activity (Mus musculus [6]) [IU/L] | Activity (Mus musculus [7]) [IU/L] | Activity (Mus musculus [8]) [IU/L] | Activity (Mus musculus [9]) [IU/L] |
| --- | --- | --- | --- | --- | --- | --- | --- | --- | --- | --- | --- |
| Cl.S=c1cc(-c2ccc(OCCN3CCOCC3)cc2)ss1 | > 20000 | Stable | Stable | Stable | – | 595.4 | 851.7 | 468 | 552.5 | 457.7 | 824.9 |
| Cl.S=c1cc(-c2ccc(OCCN3CCCCC3)cc2)ss1 | > 20000 | Stable | Stable | Stable | – | 169.3 | 920.6 | 259.6 | 416.8 | 382.9 | 423.9 |
| S=c1cc(-c2ccc(OCC[n+]3ccccc3)cc2)ss1.[Br-] | 2300 | Stable | Stable | Stable | – | 426.1 | 559.2 | 630.1 | 617.8 | 685 | 784.3 |
| CN(C)c1cc[n+](CCOc2ccc(-c3cc(=S)ss3)cc2)cc1.[Br-] | 2800 | Stable | Stable | Stable | – | – | – | – | – | – | – |
| CC[N+](CC)(CC)CCOc1ccc(-c2cc(=S)ss2)cc1.[Br-] | 3500 | Stable | Stable | Stable | – | – | – | – | – | – | – |

Second part, led by results:

| solubility at 24 h [1] [µg/mL] | Stability [2] | Stability [3] | Stability (Plasma) | Stability (Mus musculus [10]) | Compound | Activity (Mus musculus [4]) [IU/L] | Activity (Mus musculus [5]) [IU/L] | Activity (Mus musculus [6]) [IU/L] | Activity (Mus musculus [7]) [IU/L] | Activity (Mus musculus [8]) [IU/L] | Activity (Mus musculus [9]) [IU/L] |
| --- | --- | --- | --- | --- | --- | --- | --- | --- | --- | --- | --- |
| > 20000 | Stable | Stable | Stable | – | Cl.S=c1cc(-c2ccc(OCCN3CCCC3)cc2)ss1 | 416.6 | 501.2 | 535.9 | 582.9 | 561.5 | 607.8 |
| > 20000 | Stable | Stable | Stable | Stable | CN(C)CCOc1ccc(-c2cc(=S)ss2)cc1.Cl | 216.5 | 310.9 | 109.7 | 215.7 | 171.6 | 284.1 |
| < 130 | Stable | Stable | Stable | – | Oc1ccc(-c2cc(=S)ss2)cc1 | – | – | – | – | – | – |
| < 10 | Stable | Stable | Stable | – | COc1ccc(-c2cc(=S)ss2)cc1 [ANETHOLTRITHION] | 150.7 | 269.6 | 112.4 | 265.9 | 177.2 | 407.1 |
